Source: PubChem
CAL PDZ FP-1 = CAL PDZ peptide-binding inhibitors, primary screen, biochemical, fluorescence polarization, Cer-tagged CAL PDZ, HTS; purified CAL PDZ, TMR-peptide fluorescence polarization, 1 h; 330,000 compounds, 0.02% hits; Golgi-associated PDZ and coiled-coil motif-containing protein (Homo sapiens), Q9HD26; inhibition, % at 20 µM;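 active means highest replicate inhibition of at least 40%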
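Read-out basis: mP drop reported as inhibition | Assay system: Tagged CAL PDZ protein CerCALP, purified | Benchmarks: Unlabelled peptide for full inhibition, DMSO wells as neutral | Schedule: 1 h incubation at room temperature before polarization reading | Buffer or medium: Sodium phosphate/NaCl buffer pH 7.4 with TCEP, IgG, Thesit | Doses: Single point, 20 µM | Measured by: Fluorescence polarization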
Tn6 DDE FP = inhibitors of Tn6 peptide binding to fibrin DD(E), primary screen, biochemical, fluorescence polarization, human fibrin, Tn6 probe | Fibrin DD(E) TRITC-Tn6 fluorescence polarization displacement | 370,000 compounds, 0.21% hits | inhibition, % at 8.3 µM | Fibrinogen beta chain (Homo sapiens), P02675;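 active means inhibition above a per-campaign cutoff: mean of compounds within control limits plus 3 SD, cut at about 15% in these data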
Target sequence (P02675 whole entry, looked up): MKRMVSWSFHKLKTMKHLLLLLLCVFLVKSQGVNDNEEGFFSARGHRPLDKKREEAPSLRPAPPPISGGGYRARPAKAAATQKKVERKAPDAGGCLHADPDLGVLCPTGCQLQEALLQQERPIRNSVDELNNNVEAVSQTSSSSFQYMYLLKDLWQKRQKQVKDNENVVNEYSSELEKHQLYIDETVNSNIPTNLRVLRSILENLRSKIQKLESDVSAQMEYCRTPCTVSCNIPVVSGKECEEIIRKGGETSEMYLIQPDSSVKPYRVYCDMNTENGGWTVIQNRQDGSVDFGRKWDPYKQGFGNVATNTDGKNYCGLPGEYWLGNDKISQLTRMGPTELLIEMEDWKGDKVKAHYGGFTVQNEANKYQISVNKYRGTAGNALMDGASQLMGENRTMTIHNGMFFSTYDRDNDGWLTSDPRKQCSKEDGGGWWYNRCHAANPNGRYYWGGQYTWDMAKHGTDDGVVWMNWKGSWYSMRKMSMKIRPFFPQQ
GRK2 inh = compounds blocking aptamer binding on GRK2 – biochemical, human GRK2, bead flow cytometry, HTS, primary screen | Beta-adrenergic receptor kinase 1 (Homo sapiens), P25098 | FAM-aptamer displacement from GRK2 | inhibition of aptamer binding, % at 10 µM | 330,000 compounds, 0.59% hits;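 active means inhibition of aptamer binding above 40%, roughly 3 SD of noise, on plates passing a quality check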;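 further: median bead fluorescence of bound FAM aptamer so fluorescent compounds give negative values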
CAL PDZ FP-2 = untagged CAL PDZ binding inhibitors, primary screen, biochemical, fluorescence polarization, HTS | Golgi-associated PDZ and coiled-coil motif-containing protein (Homo sapiens), Q9HD26 | purified CAL PDZ, TMR-peptide fluorescence polarization, 1 h | inhibition, % at 24.9 µM | 300,000 compounds, 0.92% hits | AID 602252, 2012;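 active means mean inhibition of at least 30% with at least half of replicates also reaching 30%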
ARNT-TACC3 inh = disruptors of ARNT/TACC3 protein interaction, primary screen, biochemical, AlphaScreen, single concentration; Transforming acidic coiled-coil-containing protein 3 (Homo sapiens), Q9Y6A5; AlphaScreen His-ARNT PAS-B/GST-TACC3 binding, luminescence; TACC3 fragment carries E629A point mutation; inhibition, % at 9.99 µM; 390,000 compounds, 0.66% hits; AID 623870, 2012;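 active means mean inhibition of replicates at least 50% and at least half of replicates each reaching 50%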
Tn7 DDE FP = inhibitors of Tn7 peptide binding to fibrin DD(E), primary screen, biochemical, fluorescence polarization, human fibrin, Tn7 probe; FP displacement of FITC-Tn7 peptide from fibrin DD(E); 0% = median of compound wells per plate; inhibition, % at 8.3 µM; 370,000 compounds, 0.13% hits; AID 720508, 2013; Fibrinogen beta chain (Homo sapiens), P02675;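 active means inhibition above the mean of compounds falling within the control limits plus 3 SD of them, cut at about 14% in these data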
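Assay system: Human clot-derived fibrin DD(E) complex | Buffer or medium: Tris/NaCl/CaCl2 buffer, pH 7.8 | Repeats: One replicate per compound | Benchmarks: Aha-Tn7 high control | Measure: % inhibition scaled between sample-field median and high-control FP | Schedule: 10 min plus 3 h, room temperature | Signal: Fluorescence polarization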
Numbers stand for hits; . = inactive; / = not tested or not shown; + = active, no number. Most compounds without a hit are left out; they make up all but 1.8% or so of the library.

SMILES	CAL PDZ FP-1	Tn6 DDE FP	GRK2 inh	CAL PDZ FP-2	ARNT-TACC3 inh	Tn7 DDE FP
COc1ccc(C)cc1NC(=O)Cn1c(=O)oc2ccccc21	.	.	.	56	.	.
CC(C)=CC(=O)Nc1cccc(S(=O)(=O)NC2=NCCCCC2)c1	.	.	.	47.1	.	.
CN(C)S(=O)(=O)c1ccc(C(=O)NC2CCCc3ccccc32)cc1 (stereo not drawn)	.	.	.	71	.	.
COc1cc(Br)c(C(=O)c2nccc3cc(OC)c(OC)cc23)cc1OC	71	.	.	.	.	.
COc1ccc(C2C(C(=O)c3ccco3)=C(O)C(=O)N2c2nnc(C)s2)cc1 (stereo not drawn)	.	.	.	.	.	.
C=CCNC(=O)c1c(O)c2cccc3c2n(c1=O)CCC3	.	.	.	33	.	.
N[C@@H]1CC[C@@H](CCn2cc(-c3cccc(F)c3)nn2)O[C@H]1CO	/	/	/	/	.	/
CCOC(=O)CSc1nnc(-c2ccoc2C)n1-c1ccc(C)cc1	.	.	.	45	.	.
O=C(COC(=O)Cc1ccc(S(=O)(=O)N2CCOCC2)s1)Nc1ccc(F)cc1F	.	.	.	44.8	.	.
C=CCNCCCCOc1ccc(OCC)cc1	/	.	.	45	.	.
O=C1C2CC=C(Cl)CC2C(=O)N1CCC[n+]1cccc2ccccc21 (stereo not drawn)	.	.	83.0	.	.	.
Oc1cc(Nc2ccccc2)cc2cccnc12	.	.	.	.	66	.
O=[N+]([O-])c1ccccc1C=NN1CCCCCC1	.	.	/	/	/	.
O=C(Nc1ccc(C(F)(F)F)cc1)N1CCN(c2ccnc3cc(Cl)ccc23)CC1	.	.	.	/	.	.
CO[C@@H]1CN(C)C(=O)c2cc(NS(=O)(=O)c3cccc(C)c3)ccc2OC[C@@H](C)NC[C@H]1C	/	/	/	/	12.7	/
CCOC(=O)c1ccc(S(=O)(=O)NNC(=O)COc2ccc(C)cc2)cc1	.	.	92.0	.	.	.
C[C@H](CO)N1C[C@H](C)[C@H](CN(C)Cc2ccccc2)Oc2cc(C#Cc3ccccn3)ccc2S1(=O)=O	/	/	/	/	.	/
O=C(NCc1ccccn1)c1ccc(CS(=O)(=O)Cc2ccc(Cl)cc2)o1	.	.	.	.	.	.
Cc1ccc(-n2c(SCC(=O)Nc3ccc(S(=O)(=O)Nc4cc(C)nc(C)n4)cc3)nnc2-c2ccc(C(C)(C)C)cc2)cc1	/	.	/	/	/	.
C[C@H](CO)N1C[C@H](C)[C@@H](CN(C)C(=O)c2ccccc2)OCCCC[C@H](C)Oc2ccc(NC(=O)CCC(F)(F)F)cc2C1=O	/	/	/	/	.	/
COc1ccc(S(=O)(=O)Nc2nccs2)cc1OC	.	.	.	53.3	.	.
c1ccc2c(c1)CC1(CCCC1)N=C2N1CCOCC1	.	.	.	68.1	.	.
COc1ccc(/C=N/Nc2nnc(Cc3ccc(OC)c(OC)c3)c(=O)[nH]2)cc1OC	.	.	.	.	.	.
Cc1noc(NS(=O)(=O)c2ccc(NC(=O)CSc3nnc4c(n3)[nH]c3ccccc34)cc2)c1C	.	.	.	.	71	.
Nc1nc(NC(=O)C(Cl)(Cl)Cl)nn1-c1ccccc1	.	.	.	.	64.4	.
SMILES	CAL PDZ FP-1	Tn6 DDE FP	GRK2 inh	CAL PDZ FP-2	ARNT-TACC3 inh	Tn7 DDE FP
COc1ccccc1CNC(=O)C[C@@H]1C[C@H]2c3cc(NC(=O)C4CCOCC4)ccc3O[C@H]2[C@H](CO)O1	/	/	/	/	.	/
COc1ccccc1Nc1nc(N)nc(CSc2ncccn2)n1	.	.	.	69.5	.	.
O=C(CCn1c(=O)oc2ccccc21)NCCN1CCc2ccccc2C1	.	.	.	/	.	.
Cc1noc(C)c1NC(=O)Nc1cccc2c1O[C@@H](CN(C)Cc1ccc(Oc3ccccc3)cc1)[C@H](C)CN([C@H](C)CO)C2=O	/	/	/	/	.	/
Cn1c2ccccc2c2nnc(SCC(=O)Nc3cccc(C(=O)O)c3)nc21	.	.	.	.	47	.
COC1=C(Br)C(=O)c2ncccc2C1=O	.	.	/	.	47	.
